Assay results taken from ChEMBL document CHEMBL4699631, “Antimalarial and anti-inflammatory activities of new chloroquine and primaquine hybrids: Targeting the blockade of malaria parasite transmission” (Bioorg Med Chem, 2020).
Activity calls are given as the source filed them. No cut-off for these calls is given here.

Key:
[1] = system: Plasmodium falciparum; experiment: Antimalarial activity against Plasmodium falciparum CQR (W2 clone) infected in human erythrocyte assessed as reduction in parasite growth incubated for 48 hrs by SYBR assay; type: functional, organism-based
Outline: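 W2 parasites cultured in A+ human erythrocytes in RPMI 1640 with ALBUMAX II, candle jar, 37 °C. Rings synchronized with sorbitol, then exposed to serial dilutions at 0.5% parasitemia and 2% hematocrit for 48 h at 37 °C. Lysis buffer with SYBR Safe, 30 min in the dark, fluorescence read at ex 485 nm. IC50 from sigmoid curve fit against drug-free control.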

[2] = system: J774.A1; experiment: Inhibition of LPS-induced TNFalpha production in mouse J774.A1 cells incubated for 24 hrs by ELISA; type: functional, cell-based; conditions: dose microM 0.5-25, time 24.0 hrs
Outline: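 J774A.1 cells seeded at 2×10^6 cells/well. Pretreated with vehicle, dexamethasone 1 μM, or compounds at 0.5–25 μM. Stimulated with LPS 100 ng/ml for 24 h. Supernatants stored at −20 °C, then TNFα measured by sandwich ELISA in pg/mL. Triplicate, mean ± SEM.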

[3] = Cytotoxicty against mouse J774.A1 cells assessed as cell viability at 50 uM incubated for 24 hrs by resazurin dye based assay (reference value: 100 %); conditions: read-out: Activity
Outline: (§1)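 J774A.1 macrophages grown in DMEM with 10% FBS and 0.1% gentamycin, seeded at 1×10^5 cells/well. Exposed to compounds at 0, 12.5, 25, 50 or 100 μM for 24 h. Resazurin (10 μg/ml) added for 3 h, then fluorescence read. Run in triplicate. Viability given as percent of 0.2% DMSO-treated cells.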

[4] = system: J774.A1; experiment: Inhibition of LPS-induced NO production in mouse J774.A1 cells incubated for 24 hrs by Griess reagent based assay; type: functional, cell-based; conditions: dose microM 0.5-25, time 24.0 hrs
Outline: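 Compounds made as 10 mM DMSO stocks and diluted in medium. J774A.1 cells pre-incubated with compounds at 25 μM for screening, or 0.5–25 μM for dose-response, with dexamethasone 1 μM or 0.2% DMSO as controls. Stimulated with LPS 37.5 ng/ml plus IFNγ 25 U/ml for 24 h at 37 °C, 5% CO2. Supernatant nitrite measured by Griess at 540 nm. Triplicate, mean ± SEM.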

[5] = Selectivity index, ratio of MDL50 for monkey BGM cells to IC50 for Plasmodium falciparum CQR (W2 clone) infected in human Erythrocyte; type: toxicity
Outline: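 SI calculated as MLD50 in BGM cells (neutral red, 24 h) divided by IC50 against P. falciparum W2 (SYBR, 48 h).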

[6] = Cytotoxicty against mouse J774.A1 cells assessed as cell viability at 12.5 uM incubated for 24 hrs by resazurin dye based assay (reference value: 100 %); conditions: read-out: Activity; outline: as §1
[7] = Cytotoxicity against monkey BGM cells assessed as reduction in cell viability incubated for 24 hrs by neutral red dye based assay; conditions: chlorocebus aethiops, read-out: MDL50
Outline: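 BGM monkey kidney cells grown in RPMI 1640 with 10% heat-inactivated fetal serum and gentamicin, 5% CO2, 37 °C. Cells allowed to adhere for 24 h, then exposed to compounds at 1000–1 μg/mL for 24 h. Neutral red uptake for 3 h, formaldehyde/CaCl2 fix, alcohol-acetic acid elution, absorbance at 540 nm. Viability taken as percent of untreated cells after background subtraction. MLD50 derived from this.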

[8] = Cytotoxicty against mouse J774.A1 cells assessed as cell viability at 100 uM incubated for 24 hrs by resazurin dye based assay (reference value: 100 %); conditions: read-out: Activity; outline: as §1
[9] = Cytotoxicty against mouse J774.A1 cells assessed as cell viability at 25 uM incubated for 24 hrs by resazurin dye based assay (reference value: 100 %); conditions: read-out: Activity; outline: as §1
[10] = system: Plasmodium berghei; experiment: Antimalarial activity against Plasmodium berghei NK65 infected in mouse assessed as increase in mouse survival rate at 25 mg/kg, po administered for 3 days and observed for 7 days; type: functional, organism-based; conditions: time 7.0 day
[11] = system: Plasmodium berghei; experiment: Antimalarial activity against Plasmodium berghei NK65 infected in mouse assessed as parasite growth at 25 mg/kg, po administered for 3 days and measured on day 5 Giemsa staining based assay relative to control; type: functional; conditions: time 5 day
Outline: (§2)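 P. berghei NK65 kept by weekly blood passage in mice. Mice inoculated i.p. with 1×10^6 infected erythrocytes, randomized after about 24 h into groups of five. Oral dosing once daily for three days, vehicle 3% DMSO in RPMI. Test compounds given at 25 mg/kg, CQ control at 20 mg/kg. Parasitemia read on Giemsa-stained thin smears on days 5 and 7 and expressed relative to untreated mice.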

[12] = system: Plasmodium berghei; experiment: Antimalarial activity against Plasmodium berghei NK65 infected in mouse assessed as parasite growth at 25 mg/kg, po administered for 3 days and measured on day 7 Giemsa staining based assay; type: functional; conditions: time 7 day; outline: as §2
[13] = system: Plasmodium berghei; experiment: Antimalarial activity against Plasmodium berghei NK65 infected in mouse assessed as parasite growth at 20 mg/kg, po administered for 3 days and measured on day 5 Giemsa staining based assay relative to control; type: functional; conditions: time 5 day; outline: as §2
[14] = system: Plasmodium berghei; experiment: Antimalarial activity against Plasmodium berghei NK65 infected in mouse assessed as increase in mouse survival at 20 mg/kg, po administered for 3 days and observed for 7 days; type: functional, organism-based; conditions: time 7.0 day
[15] = system: Plasmodium berghei; experiment: Antimalarial activity against Plasmodium berghei NK65 infected in mouse assessed as parasite growth at 20 mg/kg, po administered for 3 days and measured on day 7 Giemsa staining based assay relative to control; type: functional; conditions: time 7 day; outline: as §2

SMILES | IC50 [1] [µM] | viability at 24 h, 50 µM [3] [%] | selectivity ratio [5] | viability at 24 h, 12.5 µM [6] [%] | CC50 at 24 h [7] [µM] | viability at 24 h, 100 µM [8] [%] | viability at 24 h, 25 µM [9] [%] | also measured
CC(=O)Nc1ccc(Cl)cc1C(F)(F)C(=O)NCCCNc1ccnc2cc(Cl)ccc12 | 0.5 | 87.5 | > 1300 | 100 | 654 | 10.4 | 95.5 | inhibition [2]: Dose-dependent effect; inhibition [4]: Dose-dependent effect
COc1cc(NC(C)CCCNC(=O)C(F)(F)c2cc(Br)ccc2NC(C)=O)c2ncccc2c1 (stereo unspecified) | 3.5 | – | > 520 | – | > 1820 | – | – | –
COc1cc(NC(C)CCCNC(=O)C(=O)c2cc(Br)ccc2NC(C)=O)c2ncccc2c1 (stereo unspecified) | 2.5 | 75.5 | > 100 | 100 | 309 | 75.8 | 100 | –
CC(=O)Nc1ccc(C)cc1C(=O)C(=O)NCCNc1ccnc2cc(Cl)ccc12 | 0.49 | – | > 170 | – | > 84 | – | – | –
CC(=O)Nc1ccc(Cl)cc1C(=O)C(=O)NCCCNc1ccnc2cc(Cl)ccc12 | 0.12 | 82.7 | 258 | 100 | 30.9 | 10.7 | 100 | Activity [10]: Active; Activity [11]: 0%; inhibition [2]: Dose-dependent effect; inhibition [4]: Dose-dependent effect; Activity [12]: 0%
COc1cc(NC(C)CCCNC(=O)C(=O)c2cc(C)ccc2NC(C)=O)c2ncccc2c1 (stereo unspecified) | 25.3 | – | > 80 | – | > 2160 | – | – | –
CC(=O)Nc1ccc(C)cc1C(=O)C(=O)NCCCCNc1ccnc2cc(Cl)ccc12 | 0.84 | – | – | – | – | – | – | –
CC(=O)Nc1ccc(Br)cc1C(=O)C(=O)NCCCNc1ccnc2cc(Cl)ccc12 | 0.38 | – | 270 | – | 103 | – | – | –
COc1cc(NC(C)CCCNC(=O)C(=O)c2ccccc2NC(C)=O)c2ncccc2c1 (stereo unspecified) | 26.8 | – | – | – | – | – | – | –
CC(=O)Nc1ccccc1C(=O)C(=O)NCCCCNc1ccnc2cc(Cl)ccc12 | 0.18 | 83.4 | > 700 | 98.4 | 124 | 10.1 | 100 | Activity [11]: 0%; inhibition [2]: inactive; Activity [12]: 2%
CC(=O)Nc1ccc(Cl)cc1C(=O)C(=O)NCCNc1ccnc2cc(Cl)ccc12 | 0.52 | – | 292 | – | 152 | – | – | –
CC(=O)Nc1ccccc1C(F)(F)C(=O)NCCCCNc1ccnc2cc(Cl)ccc12 | 2.7 | 83.7 | > 50 | 100 | 140 | 10.4 | 100 | –
CC(=O)Nc1ccccc1C(F)(F)C(=O)NCCCNc1ccnc2cc(Cl)ccc12 | 0.4 | 91.5 | > 250 | 100 | 99 | 33.3 | 100 | –
CC(=O)Nc1ccccc1C(=O)C(=O)NCCCNc1ccnc2cc(Cl)ccc12 | 0.2 | 89.1 | > 400 | 100 | 91.7 | 67.6 | 100 | Activity [10]: Active; Activity [11]: 0%; Activity [12]: 15%
CCN(CC)CCCC(C)Nc1ccnc2cc(Cl)ccc12 (stereo unspecified) [CHLOROQUINE] | – | – | – | – | 457 | – | – | Activity [13]: 99%; Activity [14]: Active; Activity [15]: 99%
CC(=O)Nc1ccc(Cl)cc1C(=O)C(=O)NCCCCNc1ccnc2cc(Cl)ccc12 | 3.18 | – | 29 | – | 91.1 | – | – | –
COc1cc(NC(C)CCCNC(=O)C(F)(F)c2cc(C)ccc2NC(C)=O)c2ncccc2c1 (stereo unspecified) | 20.7 | – | – | – | – | – | – | –
COc1cc(NC(C)CCCNC(=O)C(=O)c2cc(Cl)ccc2NC(C)=O)c2ncccc2c1 (stereo unspecified) | 7.7 | 77.6 | > 20 | 100 | 164 | 54.6 | 100 | –
COc1cc(NC(C)CCCNC(=O)C(F)(F)c2ccccc2NC(C)=O)c2ncccc2c1 (stereo unspecified) | 25.5 | – | 4 | – | 113 | – | – | –
CC(=O)Nc1ccccc1C(=O)C(=O)NCCNc1ccnc2cc(Cl)ccc12 | 0.71 | – | > 300 | – | 261 | – | – | –
CC(=O)Nc1ccc(C)cc1C(=O)C(=O)NCCCNc1ccnc2cc(Cl)ccc12 | 0.22 | – | – | – | – | – | – | –
